Laboratory results as given in ChEMBL document CHEMBL2331537, “Effective inhibition of acid and neutral ceramidases by novel B-13 and LCL-464 analogues” (Bioorg Med Chem, 2013).
pEC50, pIC50: −log10 of the molar value. Active and inactive are the calls of the source. The calls are words filed in the database; no cut-off is given here.

Columns and labels:
MDA-MB-231 [1] = assay: Elevation of total ceramide level in human MDA-MB-231 cells at 25 uM after 24 hrs by LC-MS/MS analysis relative to control; assay type: functional
Procedure, shortened: (§1)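 MDA-MB-231 cells were exposed to inhibitor for 24 h at 37 °C at the concentration given in each line. Lipids were extracted by modified Bligh & Dyer with 20 pmol C17-ceramide as internal standard. Analysis was positive-mode LC–MS/MS on a C18 column, isocratic acetonitrile/2-propanol 3:2 with 1% formic acid. Values are mean SD of three independent experiments versus control.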

MDA-MB-231 [2] = assay: Elevation of total ceramide level in human MDA-MB-231 cells at 50 uM after 24 hrs by LC-MS/MS analysis relative to control; assay type: functional; procedure, shortened: as §1
[3] = biological target: T1, Acid ceramidase (Homo sapiens) (UniProt Q13510); assay: Inhibition of human recombinant acid ceramidase using Acyl-NBD-C12-cer as substrate at 80 uM after 8 hrs by fluorescence assay
T1 sequence (whole entry): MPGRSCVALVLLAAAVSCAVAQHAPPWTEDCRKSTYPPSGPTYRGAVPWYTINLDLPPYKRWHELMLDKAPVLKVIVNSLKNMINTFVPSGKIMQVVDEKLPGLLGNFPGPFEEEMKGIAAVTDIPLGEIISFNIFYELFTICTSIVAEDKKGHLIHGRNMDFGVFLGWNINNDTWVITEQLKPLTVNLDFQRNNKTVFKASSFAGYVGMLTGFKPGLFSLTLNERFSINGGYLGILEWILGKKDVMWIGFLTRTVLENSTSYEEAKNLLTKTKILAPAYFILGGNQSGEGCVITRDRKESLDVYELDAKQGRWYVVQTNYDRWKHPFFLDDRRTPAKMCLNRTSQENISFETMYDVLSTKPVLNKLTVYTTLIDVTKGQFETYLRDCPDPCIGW
Procedure, shortened: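 Recombinant human enzyme (60 total protein) was in 200 mM sodium acetate pH 4.5, 200 mM NaCl, 0.1% Triton X-100, DMSO <5% v/v. Final substrate was 15 and inhibitor 80, incubated 8 h at 37 °C. Reactions were quenched with chloroform/methanol 2:1 and NBD-fatty acid separated by TLC. Imaging used ex 430/em 550 nm; % hydrolysis versus no-inhibitor control, mean SD, three experiments.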

[4] = biological target: Neutral ceramidase (Homo sapiens) (UniProt Q9NR71); assay: Inhibition of human recombinant neutral ceramidase using Acyl-NBD-C12-cer as substrate at 80 uM after 2 hrs by fluorescence assay
Procedure, shortened: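 Recombinant human enzyme at 25 ng/mL final was in 200 mM sodium acetate pH 7.0, 200 mM NaCl, 0.1% Triton X-100. Final substrate was 15 and inhibitor 80, incubated 2 h at 37 °C. Reactions were chloroform/methanol quenched and cleaved/uncleaved NBD substrate resolved by TLC with fluorescence imaging. Values are % of no-inhibitor control, mean SD, three experiments.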

HL-60 = assay: Cytotoxicity against human HL60 cells assessed as growth inhibition by trypan blue dye exclusion assay
MDA-MB-231 [5] = assay: Elevation of C24-ceramide level in human MDA-MB-231 cells at 50 uM by LC-MS/MS analysis; assay type: functional, cell-based; procedure, shortened: as §1
MDA-MB-231 [6] = assay: Elevation of C16-ceramide level in human MDA-MB-231 cells at 25 uM by LC-MS/MS analysis; assay type: functional, cell-based; procedure, shortened: as §1
MDA-MB-231 [7] = assay: Elevation of C18-ceramide level in human MDA-MB-231 cells at 25 uM by LC-MS/MS analysis; assay type: functional, cell-based; procedure, shortened: as §1
MDA-MB-231 [8] = assay: Elevation of C24-ceramide level in human MDA-MB-231 cells at 25 uM by LC-MS/MS analysis; assay type: functional, cell-based; procedure, shortened: as §1
MDA-MB-231 [9] = assay: Elevation of C16-ceramide level in human MDA-MB-231 cells at 50 uM by LC-MS/MS analysis; assay type: functional, cell-based; procedure, shortened: as §1
MDA-MB-231 [10] = assay: Elevation of C18-ceramide level in human MDA-MB-231 cells at 50 uM by LC-MS/MS analysis; assay type: functional, cell-based; procedure, shortened: as §1
MDA-MB-231 [11] = assay: Induction of apoptosis in human MDA-MB-231 cells assessed as increase in cytoplasmic histone-associated DNA fragment level after 24 hrs by ELISA; assay type: functional, cell-based; conditions: MDA-MB-231, 24 h
Procedure, shortened: (§2)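 Cells were seeded for 24 h, then treated 24 h in DMEM with compound or DMSO vehicle. Cytoplasmic histone-associated DNA fragments were measured photometrically by Cell Death Detection ELISA Plus, following the kit protocol. Values are % of control (mean S.D., n = 3); dose–response is read as optical density.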

MDA-MB-231 [12] = assay: Induction of apoptosis in human MDA-MB-231 cells assessed as increase in cytoplasmic histone-associated DNA fragment level at 25 to 50 uM after 24 hrs by ELISA relative to control; assay type: functional; procedure, shortened: as §2
Alkaline ceramidase 2 = Alkaline ceramidase 2 (Homo sapiens, UniProt Q5QJU3); assay: Inhibition of alkaline ceramidase 2 in human HL-60 cells using 3H]C16-ceramide as substrate after 1 hr by liquid scintillation counting analysis; assay type: cell-based

Sequence of Neutral ceramidase (Homo sapiens) (Q9NR71 whole entry): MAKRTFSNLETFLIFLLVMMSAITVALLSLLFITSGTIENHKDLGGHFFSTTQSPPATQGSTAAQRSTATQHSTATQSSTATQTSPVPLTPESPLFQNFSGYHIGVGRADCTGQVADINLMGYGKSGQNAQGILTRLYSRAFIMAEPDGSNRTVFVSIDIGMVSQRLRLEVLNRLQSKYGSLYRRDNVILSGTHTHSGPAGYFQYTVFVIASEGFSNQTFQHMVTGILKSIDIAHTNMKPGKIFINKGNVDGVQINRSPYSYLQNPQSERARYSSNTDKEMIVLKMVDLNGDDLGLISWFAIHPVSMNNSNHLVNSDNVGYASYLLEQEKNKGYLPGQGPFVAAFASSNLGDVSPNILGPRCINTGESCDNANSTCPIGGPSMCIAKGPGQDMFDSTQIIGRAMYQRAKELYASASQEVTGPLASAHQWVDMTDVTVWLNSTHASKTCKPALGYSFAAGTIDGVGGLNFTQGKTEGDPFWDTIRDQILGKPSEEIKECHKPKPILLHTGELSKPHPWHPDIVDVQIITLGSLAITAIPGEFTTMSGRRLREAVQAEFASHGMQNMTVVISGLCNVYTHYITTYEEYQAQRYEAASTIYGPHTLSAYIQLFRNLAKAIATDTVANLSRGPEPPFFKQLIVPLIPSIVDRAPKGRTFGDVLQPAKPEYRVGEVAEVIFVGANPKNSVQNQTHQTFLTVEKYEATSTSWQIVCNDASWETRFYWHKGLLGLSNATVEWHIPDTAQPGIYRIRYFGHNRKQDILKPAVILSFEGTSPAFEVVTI

Structure (SMILES)	Activity (MDA-MB-231 [2])	inhibition [3]	inhibition [4]	also measured
CCCCCCCCCCCCCC(=O)N[C@H](C(=O)O)[C@H](O)c1ccc([N+](=O)[O-])cc1	150%	Active	inactive	Activity (MDA-MB-231 [1]): 150%
CN(C)CCCCCCCCCCCC(=O)N[C@H](CO)[C@H](O)c1ccc([N+](=O)[O-])cc1	>=150%	Active	30%	–
CN(C)CCCCCCCCCCCC(=O)NCC(O)c1cccnc1 (racemic)	< 150%	inactive	inactive	–
CCCCCCCCCCCCCC(=O)NCC(O)c1ccccc1 (racemic)	>=150%	–	–	–
C[C@@H](NC(=O)CCCCCCCCCCCN(C)C)[C@@H](O)c1ccccc1	>=150%	–	–	–
CCCCCCCCCCCCCC(=O)N[C@H](CO)[C@H](O)c1ccc([N+](=O)[O-])cc1	350%	Active	–	pIC50 (HL-60): 5.82; Activity (MDA-MB-231 [5]): Active; Activity (MDA-MB-231 [6]): inactive; Activity (MDA-MB-231 [7]): inactive; Activity (MDA-MB-231 [8]): inactive; Activity (MDA-MB-231 [9]): Active; Activity (MDA-MB-231 [10]): Active; Activity (MDA-MB-231 [1]): 150%
CCCCCCCCCCCCCC(=O)N[C@H](CO)[C@H](O)c1ccc(N)cc1	300%	Active	Active	Activity (MDA-MB-231 [1]): 300%; pEC50 (MDA-MB-231 [11]): 4.23; fold change (FC) (MDA-MB-231 [12]): 3
CN(C)CCCCCCCCCCCC(=O)NCC(O)c1ccncc1 (racemic)	>=150%	inactive	inactive	–
CCCCCCCCCCCCCC(=O)N[C@H](C)[C@@H](O)c1ccccc1	–	60%	8%	pIC50 (Alkaline ceramidase 2): 6.00
CCCCCCCCCCCCCC(=O)N[C@H](CO)C(=O)c1ccc([N+](=O)[O-])cc1	–	Active	Active	–
CN(C)CCCCCCCCCCCC(=O)NCC(O)c1ccccc1 (racemic)	>=150%	–	–	–
